STEP block – STEP phosphatase inhibitors, primary screen, biochemical, fluorescence intensity, uHTS. Tyrosine-protein phosphatase non-receptor type 5 (Homo sapiens), P54829. recombinant STEP, OMFP fluorogenic substrate. inhibition, % at 20 µM. 0.25% of 360,000 active. AID 588621, 2011;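 active means inhibition at 20 µM, scaled per plate between control wells, above about 37%, limit read from the data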
Target sequence (P54829 whole entry, looked up): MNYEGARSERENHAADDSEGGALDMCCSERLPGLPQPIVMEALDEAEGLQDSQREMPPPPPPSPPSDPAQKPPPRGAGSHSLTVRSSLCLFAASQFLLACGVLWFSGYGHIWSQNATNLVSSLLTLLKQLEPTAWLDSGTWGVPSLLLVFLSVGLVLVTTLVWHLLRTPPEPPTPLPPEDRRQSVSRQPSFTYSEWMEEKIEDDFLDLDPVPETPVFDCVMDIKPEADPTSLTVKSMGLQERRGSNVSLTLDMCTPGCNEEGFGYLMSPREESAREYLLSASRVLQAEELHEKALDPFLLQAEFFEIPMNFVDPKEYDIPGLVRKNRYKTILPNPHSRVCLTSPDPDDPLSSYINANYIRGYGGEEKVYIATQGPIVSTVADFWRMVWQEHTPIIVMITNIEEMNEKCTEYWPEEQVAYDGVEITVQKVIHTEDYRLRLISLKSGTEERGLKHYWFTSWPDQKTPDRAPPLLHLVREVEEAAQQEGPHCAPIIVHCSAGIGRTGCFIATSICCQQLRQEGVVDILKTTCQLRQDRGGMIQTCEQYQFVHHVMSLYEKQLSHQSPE
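medium = Bis-Tris buffer pH 6.0, 2.5 mM DTT, 0.005% Tween 20 | test system = STEP (striatal-enriched tyrosine phosphatase) enzyme, cell-free | measure = normalized % inhibition | compound dosing = 20 µM, 1% DMSO | also added = 25 µM OMFP | schedule = reaction 20 min, ambient temperature | measured by = fluorescence read at 480 nm ex / 540 nm em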
SUMO1 PPI mod – modulators of SUMO1 protein-protein interactions, primary screen, biochemical, uHTS | Small ubiquitin-related modifier 1 (Homo sapiens), P63165 | SUMO1 binding to a labelled peptide, TR-FRET, 1 h | inhibition, % at 20 µM | 0.33% of 360,000 active | AID 602429, 2012; in the data active means inhibition above about 37%
GRK2 inh – compounds blocking aptamer binding on GRK2 – biochemical, human GRK2, bead flow cytometry, HTS, primary screen; inhibition of aptamer binding, % at 10 µM; AID 488847, 2010; 0.59% of 330,000 active; FAM-aptamer displacement from GRK2;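 active means inhibition of aptamer binding above 40%, roughly 3 SD of noise, on plates passing a quality check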;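 further: median bead fluorescence of bound FAM aptamer so fluorescent compounds give negative values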
LMPTP inh – LMPTP phosphatase inhibitors, primary screen, biochemical, fluorescence intensity, uHTS | Low molecular weight phosphotyrosine protein phosphatase (Homo sapiens), P24666 | recombinant LMPTP-A, OMFP fluorogenic substrate | inhibition, % at 20 µM | 0.22% of 360,000 active | AID 651560, 2012;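 active means compounds that cut the enzyme signal by at least half of the control window in the single-dose screen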
Target sequence (P24666 whole entry, looked up): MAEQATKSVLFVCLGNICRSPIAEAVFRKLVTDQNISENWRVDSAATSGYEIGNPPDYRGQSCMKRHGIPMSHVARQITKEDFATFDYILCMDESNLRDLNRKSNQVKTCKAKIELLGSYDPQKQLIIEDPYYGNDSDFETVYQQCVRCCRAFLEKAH
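Assay system: LMPTP-A enzyme. Input: 0.625 nM LMPTP-A final. Probe or stimulus: 400 µM OMFP. Compound dosing: single 20 µM dose. Schedule: 50 min dark incubation at room temperature. Detection: fluorescence intensity of OMFP turnover product. Read-out: percent inhibition versus substrate-only and uninhibited controls. Benchmarks: no-enzyme low control, uninhibited high control.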
Scp1 inh – Scp-1 phosphatase inhibitors, primary screen, biochemical, colorimetric, uHTS | Recombinant Scp1, phosphopeptide, malachite green phosphate absorbance | 0.88% of 340,000 active | Carboxy-terminal domain RNA polymerase II polypeptide A small phosphatase 1 (Homo … | inhibition, % at 20 µM;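 active means inhibition above about 50% at 20 µM, limit read from the data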
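Material – SCP-1 phosphatase catalytic domain, residues 76-261 · Buffer or medium – Acidic Tris acetate buffer with magnesium and detergent · Also added – Phospho 17-mer peptide substrate · Compound – single 20 µM dose, 1% DMSO · Times – 45 min room-temperature reaction, 5 min colour, 30 min stabiliser · Technique – Phosphate-binding colour reagent, absorbance read at 630 nm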
DNMT1 block – human DNMT1 methyltransferase inhibitors, primary screen, biochemical, molecular beacon, fluorescence, HinP1I cleavage, uHTS; 0.83% of 360,000 active; inhibition (reported as % activation of signal), % at 10 µM; in the data active means inhibition above about 50%
Scp1 confirm – Scp-1 phosphatase inhibitors, retest, confirmation, biochemical, colorimetric, single concentration | shares compounds with Scp1 inh | recombinant SCP-1 catalytic domain, phosphate release, malachite green absorbance | inhibition, % at 20 µM | 61% of 2,500 active
MG interference – colorimetric readout interference by compounds, confirmation, artefact control for Scp-1 inhibitor project, biochemical, single concentration. shares compounds with Scp1 inh. 2,500 tested, under 10 active. Colorimetric interference counterscreen, malachite green absorbance 630 nm. apparent inhibition (interference), % at 20 µM;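 further: compounds added after enzyme reaction finished so only phosphate colour detection is probed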
Scp-1 Tm shift – Scp-1 binding by thermal shift, confirmation, orthogonal assay for Scp-1 inhibitor project, biophysical, differential scanning fluorimetry. 25% of 1,500 active. shares compounds with Scp1 inh. AID 540329, 2011. thermal shift relative to vanadate control, % at 40 µM. Recombinant SCP1, Sypro Orange thermal shift Tm;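 active means substances whose mean melting-temperature shift, as a percentage of the reference inhibitor's shift, reaches about 5.3%, limit read from the data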
DNMT1 interf DR – spectral interference with molecular beacon fluorescence, dose response, artefact control for DNMT1 inhibitor project, biochemical, fluorescent molecular beacon. shares compounds with DNMT1 block. spectral interference counter-screen. IC50, µM. 200 tested, under 10 active; call rule not given here
DNMT1 confirm – DNMT1 methyltransferase inhibitor retest, confirmation, biochemical, molecular beacon, fluorescence, single concentration. DNMT1 molecular beacon HinP1I cleavage. inhibition, % at 10 µM. shares compounds with DNMT1 block. 8% of 2,300 active;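 active means average inhibition of at least 30% in the single-concentration confirmation test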
Beacon interf – shows spectral interference in the DNMT1 beacon assay. activation (fluorescence interference), % at 10 µM. 1% of 2,300 active. DNMT1 molecular beacon spectral interference counterscreen, fluorescence 485/520. shares compounds with DNMT1 block;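 active means activation of at least 30% at 10 µM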;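 further: DNMT1 catalytic domain with a HinP1I cleavage step and a FAM/dabcyl DNA beacon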
Hits are given with their value; i = inactive; nt = no result shown. Sampled rows, rich in hits. Any-hit rate of the full collection: about 2.1%.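 How the source made its calls, unless noted: active means inhibition of at least 30% at 20 µM; inactive means the rest.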

SMILES | STEP block | SUMO1 PPI mod | GRK2 inh | LMPTP inh | Scp1 inh | DNMT1 block | Scp1 confirm | MG interference | Scp-1 Tm shift | DNMT1 confirm | Beacon interf | others
CCOC(=O)c1c2ccccc2[n+]([O-])n1CCO | i | i | i | i | i | i | nt | nt | nt | nt | nt
CCOC(=O)C1=C(O)/C(=C\c2ccc(CNC(=O)C(=O)Nc3ccccc3)o2)N=C1C | i | i | i | i | 97 | 101 | 62 | i | 6.2 | i | i
Cc1ccc(C(=O)O)cc1-c1ccc(C=C2C(=O)c3ccccc3C2=O)o1 | 42 | i | i | i | 79 | 73 | 47 | i | 12 | i | i
CC1=NNC(=O)/C1=C\c1cn(-c2ccccc2)nc1-c1cccs1 | i | i | i | i | i | i | nt | nt | nt | nt | nt
Oc1[nH]c2ccccc2c1N=Nc1c(F)c(F)c(Cl)c(F)c1F | i | i | i | i | i | i | nt | nt | nt | nt | nt
Cc1ccc(-c2nc3s/c(=C\c4ccco4)c(=O)n3n2)cc1 | i | i | i | i | 67 | 79 | 49 | i | i | i | i
Cc1ccc(NC(=O)CN(C)C(=O)c2cccc(-n3cccc3)c2)cc1 | i | 48 | nt | i | 91 | 100 | 72 | i | i | 34 | i | DNMT1 interf DR=i
NC(=S)n1[nH]c(-c2ccc([N+](=O)[O-])cc2)c(N=Nc2ccccc2[N+](=O)[O-])c1=O | i | i | nt | i | 63 | 85 | 38 | i | 10 | i | i
COc1cccc(NC(=O)CN(C)C(=O)c2cc(-c3ccco3)nc3ccccc23)c1 | i | i | i | i | 64 | 55 | 61 | i | 5.3 | i | i
CN(C)S(=O)(=O)c1cccc(C(=O)OCC(=O)c2ccc3c(c2)NC(=O)CO3)c1 | i | i | i | i | i | i | nt | nt | nt | nt | nt
CCCSc1nc(C)c(-c2csc(C(C#N)=C3CCCC3)n2)cc1C#N | i | i | i | i | 57 | 92 | 60 | i | i | i | i
O=C(/C=C/c1ccco1)N1CCN(S(=O)(=O)c2ccccc2)CC1 | i | i | 78 | i | 73 | 66 | 70 | i | i | i | i
COc1c(O)cc2c(c1O)[C@@H]1OC(CO)C(O)C(O)[C@H]1OC2=O (stereo partly drawn) | i | i | nt | i | i | i | i | i | nt | nt | nt
Cc1cc2oc(C(=O)NCCc3ccc(S(N)(=O)=O)cc3)c(C)c2cc1C | i | i | i | 50 | 85 | 79 | 71 | i | i | i | i
NC(=N\N=Cc1ccco1)/C(N)=N/N=Cc1ccco1 | i | i | nt | i | 62 | 55 | 39 | i | i | i | i
O=C(N/N=C/c1ccc(-c2cccc([N+](=O)[O-])c2)o1)c1cccs1 | i | i | i | i | i | i | nt | nt | nt | nt | nt
COc1ccc(NS(=O)(=O)c2cccc(C(=O)NNC(=O)c3ccccc3O)c2)cc1 | i | i | i | i | i | i | nt | nt | nt | nt | nt
O=C(NCCc1ccccn1)C1CC(=O)N(Cc2ccccc2Cl)C1 (stereo not drawn) | i | i | i | i | i | i | i | i | nt | nt | nt
O=C(COC(=O)c1cccs1)NCc1ccco1 | i | i | i | i | 97 | 73 | 64 | i | i | i | i
Cc1ccc(Cl)cc1N1CCN(C(=O)CN(c2ccccc2)S(=O)(=O)N(C)C)CC1 | i | i | i | i | 68 | 65 | 70 | i | i | i | i
C[C@@H](NC(=O)Cn1ccc(N)nc1=O)c1cccc2ccccc12 | i | i | i | i | i | i | i | i | nt | nt | nt
O=C(N/N=C/c1ccc([N+](=O)[O-])o1)c1cn2ccc3ccccc3c2n1 | i | i | i | i | 80 | 55 | i | i | nt | i | i
CN(C)c1nc(N2CCOCC2)nc(N(c2ccccc2)c2ccccc2)n1 | i | i | nt | i | i | i | nt | nt | nt | nt | nt
CC(=O)NN1C(=O)/C(=C\c2ccccc2)SC1=S | i | i | i | i | i | i | nt | nt | nt | nt | nt
CCOC(=O)C1=C(O)/C(=C\c2cccs2)N=C1C | i | i | i | i | i | i | nt | nt | nt | nt | nt
SMILES | STEP block | SUMO1 PPI mod | GRK2 inh | LMPTP inh | Scp1 inh | DNMT1 block | Scp1 confirm | MG interference | Scp-1 Tm shift | DNMT1 confirm | Beacon interf | others
Cc1cccc(C(=O)OCC(=O)c2ccc(CC(=O)N3CCOCC3)s2)c1C | i | i | i | i | 85 | 50 | 60 | i | i | i | i
O=[N+]([O-])c1ccc(/C=N/Nc2nc3ccccc3o2)cc1 | i | i | i | i | 50 | 56 | 56 | i | i | i | i
CC1CCC2(CC1)NC(=O)N(CC(=O)Nc1sc3c(c1C(N)=O)CCC3)C2=O (stereo not drawn) | i | i | i | i | 86 | 70 | 65 | i | 12 | i | i
O=C(CSc1nnnn1-c1ccccc1)Nc1nsc(-c2ccccc2)n1 | i | i | i | i | i | i | nt | nt | nt | nt | nt
Cc1ccccc1CN1CCC(N2CCC(C(=O)NCC3CCCO3)CC2)CC1 (stereo not drawn) | i | i | i | i | i | i | nt | nt | nt | nt | nt
Cn1c(N)c(C(=O)COC(=O)c2cc(-c3ccco3)nc3ccccc23)c(=O)n(C)c1=O | i | i | nt | 62 | 73 | 110 | 67 | i | 15 | 31 | i | DNMT1 interf DR=i
O=C(N/N=C/c1ccc2c(c1)OCO2)c1cc(-c2ccco2)nc2ccccc12 | i | i | nt | i | 67 | 72 | 46 | i | i | i | i
